Test results reported in ChEMBL document CHEMBL4130370, “Discovery of 5,6-diaryl-1,2,4-triazines hybrids as potential apoptosis inducers” (Eur J Med Chem, 2017).
Calls of active or inactive are those of the source. No cut-off for these calls is given here.

How the values were obtained:
MGC-803 [1] = experiment: Antiproliferative activity against human MGC803 cells after 48 hrs by MTT assay; assay type: functional, cell-based; conditions: MGC-803, 48 h
Outline: (§1)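 Cells exposed to compounds for 48 h, then read by MTT. IC50 is the concentration giving 50% inhibition of tumour cell proliferation, taken from dose-response curves. Values are means±SD of three independent experiments. 5-FU was the reference drug.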

PC-3 = experiment: Antiproliferative activity against human PC3 cells after 48 hrs by MTT assay; assay type: functional, cell-based; conditions: PC-3, 48 h; outline: as §1
ECa-109 cell line = experiment: Antiproliferative activity against human EC109 cells after 48 hrs by MTT assay; assay type: functional, cell-based; conditions: ECa-109, 48 h; outline: as §1
MGC-803 [2] = experiment: Induction of mitochondrial membrane potential loss in human MGC803 cells assessed as collapse of the mitochondrial membrane potential at 8 uM after 48 hrs by JC-1 staining based flow cytometry (reference value: 4.1%); assay type: functional
Outline: (§2)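 MGC-803 cells treated with vehicle or 6, 8 or 10 µM for 48 h. Mitochondrial membrane potential measured by JC-1 dye retention on flow cytometry.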

MGC-803 [3] = experiment: Induction of apoptosis in human MGC803 cells assessed as increase in cleaved caspase-3 expression after 48 hrs by Western blot analysis; assay type: functional, cell-based
Outline: (§3)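 MGC-803 cells treated at 0, 6, 8 or 10 µM for 48 h, then Western blotted. Band levels analysed statistically against control. Results representative of three independent experiments.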

MGC-803 [4] = experiment: Induction of apoptosis in human MGC803 cells assessed as late apoptotic cells at 6 uM after 48 hrs Annexin V-FITC/propidium iodide based flow cytometry (1%); assay type: functional
Outline: (§4)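 MGC-803 cells treated at 0, 6, 8 or 10 µM for 48 h. Cells then double-stained with Annexin V-FITC and propidium iodide and analysed by biparametric flow cytometry.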

MGC-803 [5] = experiment: Induction of morphological changes in human MGC803 cells assessed as rounding up of cells at 6 to 10 uM after 48 hrs by inverted microscopic analysis; assay type: functional, cell-based
Outline: (§5)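 MGC-803 cells incubated at 0, 6, 8 or 10 µM for 48 h. Morphology then recorded under an inverted microscope at ×400.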

MGC-803 [6] = experiment: Cell cycle arrest in human MGC803 cells assessed as accumulation at G2/M phase at 8 uM after 48 hrs by propidium iodide-staining based flow cytometry (19.75%); assay type: functional
Outline: (§6)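 MGC-803 cells treated at 0, 6 or 8 µM for 48 h. Cells then fixed, stained with propidium iodide and analysed by flow cytometry for cell-cycle phase distribution.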

MGC-803 [7] = experiment: Induction of apoptosis in human MGC803 cells assessed as early apoptotic cells at 10 uM after 48 hrs Annexin V-FITC/propidium iodide based flow cytometry (2.3%); assay type: functional; outline: as §4
MGC-803 [8] = experiment: Cell cycle arrest in human MGC803 cells assessed as accumulation at S phase at 6 uM after 48 hrs by propidium iodide-staining based flow cytometry (25.56%); assay type: functional; outline: as §6
MGC-803 [9] = experiment: Cell cycle arrest in human MGC803 cells assessed as accumulation at G1 phase at 8 uM after 48 hrs by propidium iodide-staining based flow cytometry (50.18%); assay type: functional; outline: as §6
MGC-803 [10] = experiment: Induction of apoptosis in human MGC803 cells assessed as late apoptotic cells at 8 uM after 48 hrs Annexin V-FITC/propidium iodide based flow cytometry (1%); assay type: functional; outline: as §4
MGC-803 [11] = experiment: Induction of apoptosis in human MGC803 cells assessed as viable cells at 8 uM after 48 hrs Annexin V-FITC/propidium iodide based flow cytometry (96.5%); assay type: functional; conditions: MGC-803, 48 h, read-out: Activity; outline: as §4
MGC-803 [12] = experiment: Induction of apoptosis in human MGC803 cells assessed as increase in DR4 expression after 48 hrs by Western blot analysis; assay type: functional, cell-based; outline: as §3
MGC-803 [13] = experiment: Induction of apoptosis in human MGC803 cells assessed as early apoptotic cells at 8 uM after 48 hrs Annexin V-FITC/propidium iodide based flow cytometry (2.3%); assay type: functional; outline: as §4
MGC-803 [14] = experiment: Cell cycle arrest in human MGC803 cells assessed as accumulation at G1 phase at 6 uM after 48 hrs by propidium iodide-staining based flow cytometry (50.18%); assay type: functional; outline: as §6
MGC-803 [15] = experiment: Induction of mitochondrial membrane potential loss in human MGC803 cells assessed as collapse of the mitochondrial membrane potential at 6 uM after 48 hrs by JC-1 staining based flow cytometry (reference value: 4.1%); assay type: functional; outline: as §2
MGC-803 [16] = experiment: Induction of apoptosis in human MGC803 cells after 48 hrs Annexin V-FITC/propidium iodide based flow cytometry; assay type: functional, cell-based; outline: as §4
GES1 = experiment: Cytotoxicity against human GES-1 cells after 48 hrs by MTT assay; assay type: cell-based; conditions: GES1, 48 h
MGC-803 [17] = experiment: Induction of mitochondrial membrane potential loss in human MGC803 cells assessed as collapse of the mitochondrial membrane potential at 10 uM after 48 hrs by JC-1 staining based flow cytometry (reference value: 4.1%); assay type: functional; outline: as §2
MGC-803 [18] = experiment: Induction of apoptosis in human MGC803 cells assessed as early apoptotic cells at 6 uM after 48 hrs Annexin V-FITC/propidium iodide based flow cytometry (2.3%); assay type: functional; outline: as §4
MGC-803 [19] = experiment: Induction of apoptosis in human MGC803 cells assessed as increase in Bax expression after 48 hrs by Western blot analysis; assay type: functional, cell-based; outline: as §3
MGC-803 [20] = experiment: Induction of apoptosis in human MGC803 cells assessed as decrease in Bcl2 expression up to 10 uM after 48 hrs by Western blot analysis; assay type: functional, cell-based
MGC-803 [21] = experiment: Induction of apoptosis in human MGC803 cells assessed as necrotic cells at 8 uM after 48 hrs Annexin V-FITC/propidium iodide based flow cytometry (0.1%); assay type: functional; outline: as §4
MGC-803 [22] = experiment: Induction of apoptosis in human MGC803 cells assessed as nuclear fragmentation at 6 to 10 uM after 48 hrs by Hoechst 33258-staining based fluorescent microscopy; assay type: functional, cell-based
Outline: (§7)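 MGC-803 cells incubated at the indicated concentrations for 48 h. Nuclei then stained (legend says DAPI; methods say Hoechst 33258) and viewed by fluorescence microscopy at ×400.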

MGC-803 [23] = experiment: Induction of apoptosis in human MGC803 cells assessed as nuclear condensation at 6 to 10 uM after 48 hrs by Hoechst 33258-staining based fluorescent microscopy; assay type: functional, cell-based; outline: as §7
MGC-803 [24] = experiment: Induction of apoptosis in human MGC803 cells assessed as viable cells at 6 uM after 48 hrs Annexin V-FITC/propidium iodide based flow cytometry (96.5%); assay type: functional; conditions: MGC-803, 48 h, read-out: Activity; outline: as §4
MGC-803 [25] = experiment: Induction of apoptosis in human MGC803 cells assessed as necrotic cells at 10 uM after 48 hrs Annexin V-FITC/propidium iodide based flow cytometry (0.1%); assay type: functional; outline: as §4
MGC-803 [26] = experiment: Induction of apoptosis in human MGC803 cells assessed as chromatin condensation at 6 to 10 uM after 48 hrs by Hoechst 33258-staining based fluorescent microscopy; assay type: functional, cell-based; outline: as §7
MGC-803 [27] = experiment: Induction of apoptosis in human MGC803 cells assessed as increase in cleaved PARP expression after 48 hrs by Western blot analysis; assay type: functional, cell-based; outline: as §3
MGC-803 [28] = experiment: Induction of mitochondrial membrane potential loss in human MGC803 cells after 48 hrs by JC-1 staining based flow cytometry; assay type: functional, cell-based; outline: as §2
MGC-803 [29] = experiment: Inhibition of colony formation in human MGC803 cells up to 8 uM after 7 days; assay type: functional, cell-based
Outline: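 MGC-803 cells treated at various concentrations for about a week. Colonies then imaged and compared with untreated control.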

MGC-803 [30] = experiment: Induction of morphological changes in human MGC803 cells assessed as formation of cell debris at 6 to 10 uM after 48 hrs by inverted microscopic analysis; assay type: functional, cell-based; outline: as §5
MGC-803 [31] = experiment: Cell cycle arrest in human MGC803 cells assessed as accumulation at G2/M phase after 48 hrs by propidium iodide-staining based flow cytometry; assay type: functional; outline: as §6
MGC-803 [32] = experiment: Induction of apoptosis in human MGC803 cells assessed as late apoptotic cells at 10 uM after 48 hrs Annexin V-FITC/propidium iodide based flow cytometry (1%); assay type: functional; outline: as §4
MGC-803 [33] = experiment: Induction of apoptosis in human MGC803 cells assessed as necrotic cells at 6 uM after 48 hrs Annexin V-FITC/propidium iodide based flow cytometry (0.1%); assay type: functional; outline: as §4
MGC-803 [34] = experiment: Cell cycle arrest in human MGC803 cells assessed as accumulation at S phase at 8 uM after 48 hrs by propidium iodide-staining based flow cytometry (25.56%); assay type: functional; outline: as §6
MGC-803 [35] = experiment: Induction of apoptosis in human MGC803 cells assessed as decrease in Bcl-xl expression up to 10 uM after 48 hrs by Western blot analysis; assay type: functional, cell-based
MGC-803 [36] = experiment: Induction of apoptosis in human MGC803 cells assessed as viable cells at 10 uM after 48 hrs Annexin V-FITC/propidium iodide based flow cytometry (96.5%); assay type: functional; conditions: MGC-803, 48 h, read-out: Activity; outline: as §4
MGC-803 [37] = experiment: Cell cycle arrest in human MGC803 cells assessed as accumulation at G2/M phase at 6 uM after 48 hrs by propidium iodide-staining based flow cytometry (19.75%); assay type: functional; outline: as §6
MGC-803 [38] = experiment: Induction of apoptosis in human MGC803 cells assessed as increase in cleaved caspase-9 expression after 48 hrs by Western blot analysis; assay type: functional, cell-based; outline: as §3

SMILES: Brc1ccc(Cn2cc(CSc3nnc(-c4ccccc4)c(-c4ccccc4)n3)nn2)cc1
- IC50 (MGC-803 [1]): > 100 µM
- IC50 (PC-3): 22 µM
- IC50 (ECa-109 cell line): > 100 µM

SMILES: c1ccc(-c2nnc(SCc3cn(Cc4ccc5ccccc5c4)nn3)nc2-c2ccccc2)cc1
- IC50 (MGC-803 [1]): > 100 µM
- IC50 (PC-3): > 100 µM
- IC50 (ECa-109 cell line): > 100 µM

SMILES: Fc1ccc(Cn2cc(CSc3nnc(-c4ccccc4)c(-c4ccccc4)n3)nn2)cc1
- IC50 (MGC-803 [1]): 7.59 µM
- Activity (MGC-803 [2]): 17%
- Activity (MGC-803 [3]): Dose-dependent effect
- Activity (MGC-803 [4]): 2.9%
- Activity (MGC-803 [5]): Active
- Activity (MGC-803 [6]): 34.39%
- Activity (MGC-803 [7]): 27.5%
- Activity (MGC-803 [8]): 25.11%
- Activity (MGC-803 [9]): 30.03%
- Activity (MGC-803 [10]): 7%
- viability at 8 µM (MGC-803 [11]): 75.9%
- Activity (MGC-803 [12]): Dose-dependent effect
- Activity (MGC-803 [13]): 16.9%
- Activity (MGC-803 [14]): 41.49%
- Activity (MGC-803 [15]): 5.2%
- Activity (MGC-803 [16]): Dose-dependent effect
- IC50 (GES1): 31.7 µM
- Activity (MGC-803 [17]): 42.9%
- Activity (MGC-803 [18]): 8.2%
- Activity (MGC-803 [19]): Dose-dependent effect
- Activity (MGC-803 [20]): Active
- Activity (MGC-803 [21]): 0.2%
- Activity (MGC-803 [22]): Active
- Activity (MGC-803 [23]): Active
- viability at 6 µM (MGC-803 [24]): 88.7%
- Activity (MGC-803 [25]): 0.1%
- Activity (MGC-803 [26]): Active
- Activity (MGC-803 [27]): Dose-dependent effect
- Activity (MGC-803 [28]): Dose-dependent effect
- IC50 (PC-3): 10.6 µM
- inhibition (MGC-803 [29]): Dose-dependent effect
- Activity (MGC-803 [30]): Active
- Activity (MGC-803 [31]): Dose-dependent effect
- Activity (MGC-803 [32]): 27.3%
- Activity (MGC-803 [33]): 0.2%
- Activity (MGC-803 [34]): 25.87%
- Activity (MGC-803 [35]): Active
- viability at 10 µM (MGC-803 [36]): 45.1%
- Activity (MGC-803 [37]): 26.75%
- Activity (MGC-803 [38]): Dose-dependent effect
- IC50 (ECa-109 cell line): 19.1 µM

SMILES: O=c1[nH]cc(F)c(=O)[nH]1 [FLUOROURACIL]
- IC50 (MGC-803 [1]): 9.79 µM
- IC50 (PC-3): 12.9 µM
- IC50 (ECa-109 cell line): 56.2 µM

SMILES: COc1ccc(C(=O)/C=C/c2ccc(-n3cc(CSc4nnc(-c5ccccc5)c(-c5ccccc5)n4)nn3)cc2)cc1
- IC50 (MGC-803 [1]): 36.7 µM
- IC50 (PC-3): > 100 µM
- IC50 (ECa-109 cell line): > 100 µM

SMILES: Clc1ccc(Cn2cc(CSc3nnc(-c4ccccc4)c(-c4ccccc4)n3)nn2)cc1
- IC50 (MGC-803 [1]): 13.2 µM
- IC50 (PC-3): 14.7 µM
- IC50 (ECa-109 cell line): 24.2 µM

SMILES: NS(=O)(=O)c1ccc(-n2cc(CSc3nnc(-c4ccccc4)c(-c4ccccc4)n3)nn2)cc1
- IC50 (MGC-803 [1]): > 100 µM
- IC50 (PC-3): > 100 µM
- IC50 (ECa-109 cell line): > 100 µM

SMILES: C#CCSc1nnc(-c2ccccc2)c(-c2ccccc2)n1
- IC50 (MGC-803 [1]): > 100 µM
- IC50 (PC-3): > 100 µM
- IC50 (ECa-109 cell line): > 100 µM
